From PubChem
core dimer inh: HCV core protein dimerization inhibition; TR-FRET GST/Flag-core106 dimerization, 1536-well; inhibition, % at 5 µM; actives 0.33% (n = 300,000); AID 1899;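 active = inhibition above the mean of all tested compounds plus 3 SD, set per screening campaign, cut at about 45% in these data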
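System: GST/Flag-tagged HCV core106 proteins. Incubation: compound-protein-antibody incubation 4 h at 22.5 °C. Technique: HTRF with 340 nm excitation, 617/671 nm emission. Medium: KF-containing HEPES buffer, pH 7.45, DTT, CHAPS, BSA. Read-out: inhibition (%) from 671 over 617 nm ratio. Also added: Eu(K)-anti-GST 90 ng/mL plus XL665-anti-Flag 1 µg/mL.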
HSF1 activator: increases HSF-1 driven luciferase reporter signal | activation, % at 9 µM | NIH3T3-HGL HSF-1 luciferase reporter, MG132, 8 h; 100% = twice DMSO control signal | actives 1.7% (n = 300,000) | AID 504408;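 active = mean replicate activation of at least 50% with a set share of replicates each reaching 50%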
ALR H2O2 inh: blocks human ALR sulfhydryl oxidase activity | P55789 | purified ALR, DTT oxidation, H2O2 HRP-luminol luminescence | inhibition, % (test concentration not listed) | actives 3.8% (n = 290,000) | AID 485317;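 active = mean replicate inhibition above about 79%, with every replicate also reaching it, limit read from the data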
Target sequence (P55789 whole entry, looked up): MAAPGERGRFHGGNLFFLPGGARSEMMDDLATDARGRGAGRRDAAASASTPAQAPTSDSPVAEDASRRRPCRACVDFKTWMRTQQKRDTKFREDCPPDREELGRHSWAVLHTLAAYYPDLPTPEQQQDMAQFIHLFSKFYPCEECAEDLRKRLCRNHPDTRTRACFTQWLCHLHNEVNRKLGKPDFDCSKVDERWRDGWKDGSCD
HSF1 inhib: HSF1 inhibition; NIH3T3-HGL HSE-luciferase, MG132-induced, luminescence 8 h; hits give low values; activity change, negative = inhibition, % at 7.5 µM (by protocol); actives 0.77% (n = 300,000); AID 2098;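 active = more than half of replicate wells show activity change below -50%, luminescence cut by over half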;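 also: luciferase reports HSF-1 transcriptional activity via heat shock element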
AI-2 QS modul: Vibrio harveyi AI-2 quorum sensing modulation | Vibrio harveyi JMH597 AI-2 luminescence/OD600 ratio, 9 h; hits give low values; strain lacks LuxN and CqsS sensors; 0 = neutral-control median | activity change, % at 7.5 µM | actives 0.4% (n = 300,000); in the data active = activity change below about -75%, passing the limit was not always enough;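 also: luminescence divided by OD600 gain over 9 h not by final OD600 alone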
PHOSPHO1 inh: inhibitors of human PHOSPHO1 phosphatase; Q8TCT1; recombinant PHOSPHO1, absorbance phosphatase assay; inhibition, % at 13.3 µM; actives 1.1% (n = 290,000); in the data active = inhibition above about 60%
Target sequence (Q8TCT1 whole entry, looked up): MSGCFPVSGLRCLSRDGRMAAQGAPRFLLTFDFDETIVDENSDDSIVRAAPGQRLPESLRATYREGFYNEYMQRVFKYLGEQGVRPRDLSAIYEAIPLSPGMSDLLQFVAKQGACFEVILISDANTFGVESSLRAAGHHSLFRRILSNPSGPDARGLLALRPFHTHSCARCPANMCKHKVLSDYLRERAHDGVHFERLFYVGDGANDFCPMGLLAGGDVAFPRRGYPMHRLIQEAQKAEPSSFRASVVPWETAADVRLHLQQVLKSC
A number is an active result; n = inactive; u = inconclusive; x = no result shown. An excerpt weighted towards active compounds, which were near 6.8% of everything screened.

SMILES | core dimer inh | HSF1 activator | ALR H2O2 inh | HSF1 inhib | AI-2 QS modul | PHOSPHO1 inh
COC(=O)C1=C(O)/C(=C\c2ccc(OCC(=O)Nc3ccccc3OC)cc2)N=C1C | n | n | n | n | n | n
O=C(NC(=S)Nc1ccc(N2CCOCC2)c(Cl)c1)c1cncc(Br)c1 | n | n | n | n | n | n
COc1ccc(NC(=S)NNC(=O)C(C)n2nc(C)c([N+](=O)[O-])c2C)cc1 (stereo not drawn) | n | n | n | n | n | 68
COc1ccccc1Nc1nc(-c2cccnc2)cs1 | n | n | n | n | n | n
COCCNC(=O)CN1C(=O)COc2ccc(S(=O)(=O)N3CC(C)CC(C)C3)cc21 (stereo not drawn) | n | n | n | n | n | n
O=C(O)CC/C(=C\c1cccc(NC(=O)c2ccccc2Cl)c1)c1nc2ccccc2s1 | n | n | n | n | n | n
CCc1ccccc1-n1c(SCC(=O)N2CCCC2)nc2[nH]ncc2c1=O | n | n | n | n | n | n
O=C(COC(=O)c1ccc(-c2nnc(-c3ccccc3)o2)cc1)c1ccccc1 | n | 50.9 | n | n | n | n
O=C(C[n+]1ccccc1)c1ccc(Cl)cc1 | n | n | n | n | n | n
Clc1cccc(N/N=C/c2ccncc2)c1 | n | n | 94.8 | n | n | n
COc1ccc(N2CCN(c3ncccc3C#N)CC2)cc1 | n | n | 97 | n | n | n
C/C(=N\Nc1ccc(F)cc1F)c1ccc(Br)s1 | n | n | n | n | n | n
COC1=C/C(=C/c2c(N)n3c(nc2=O)sc2cc(S(C)(=O)=O)ccc23)C=CC1=O | n | n | 99 | n | n | n
CCn1c(-c2ccc(Cl)cc2)n[nH]c1=S | n | n | 98 | n | n | 71
CCN1/C(=C/C=C/c2oc3ccc4ccccc4c3[n+]2CC)Oc2ccc3ccccc3c21 | n | 300 | n | n | n | n
COc1ccc(-c2cc(=O)c3c(OC)c(OC)c(OC)c(OC)c3o2)cc1OC | n | n | x | n | n | n
CC(C)(C)N1[C@@H](CC(=O)O)c2cc(C(F)(F)F)ccc2S1(=O)=O | n | n | n | n | n | x
CCN(Cc1nc(-c2ccccc2)no1)C(=O)c1ccco1 | n | n | n | n | n | n
COc1ccc(Cl)cc1C(=O)n1cnc2ccccc21 | n | n | n | n | n | n
C=CCOc1c(Br)cc(CNc2ccc3[nH]c(=O)[nH]c3c2)cc1OCC | n | n | u | n | n | n
CC1N(C)c2cc(NC(=O)c3ccco3)ccc2C1(C)C (stereo not drawn) | n | n | 97.6 | n | n | n
O=C1/C(=C/c2ccco2)SC(=S)N1c1cccnc1 | x | n | x | n | n | 61
COc1cccc(-c2n[nH]c(=S)n2Cc2ccco2)c1OC | n | n | 87.1 | n | n | n
Cc1ccc(N2C(=O)N(CC(=O)NC(N)=O)C(=O)C2C)cc1 (stereo not drawn) | n | n | n | -69.5 | n | n
CS(=O)(=O)N1N=C(c2cccs2)CC1c1ccccc1O (stereo not drawn) | n | n | n | n | n | 60
SMILES | core dimer inh | HSF1 activator | ALR H2O2 inh | HSF1 inhib | AI-2 QS modul | PHOSPHO1 inh
NC(=O)c1c(N)sc2c1CCCCC2 | n | n | n | n | n | 97
COC(=O)C(C(=O)OC)C(CC(=O)c1ccc(C)cc1)c1cc(OC)c(OC)c(OC)c1 (stereo not drawn) | n | u | 97 | n | n | n
CCCCN(CCCNC(=O)CN1C(=O)COc2ccccc21)c1ccccc1 | n | n | n | n | n | n
O=C1CC2c3ccccc3C1C1C(=O)N(CCO)C(=O)C21 (stereo not drawn) | n | n | n | n | n | n
Cc1cc(C)cc(NC(=O)CN2CCN(c3ccccc3)CC2)c1 | n | n | n | n | n | n
Cc1ccc(C(=O)NCC(=O)NCc2ccc(Cl)cc2)s1 | x | x | n | x | x | x
Cc1ccc(/C=C/C(=O)N2CCCC(C)C2)cc1 (stereo not drawn) | n | 65 | n | n | n | n
Oc1ccc(C2CNCc3sccc32)cc1O (stereo not drawn) | n | x | 98 | x | x | x
CC(CC(=O)N(C)c1c(N)n(Cc2ccccc2)c(=O)[nH]c1=O)c1ccccc1 (stereo not drawn) | n | n | n | n | n | x
Cc1ccc(N/N=C/c2ccncc2)cc1 | n | n | 99.2 | n | n | n
COC(=O)CSc1nnc(-c2ccco2)o1 | n | n | n | n | n | n
Cc1ccc(C(=O)NC(=S)NCC2CCCO2)cc1 (stereo not drawn) | n | 89 | n | n | n | n
O=[N+]([O-])c1cccc(C(=Nc2ccc(Cl)cc2)NO)c1 | n | n | 85 | n | n | n
CCN(CC)c1ccc(/C=C2/SC(=O)N(C(C)C)C2=O)o1 | x | 209 | x | n | n | n
COc1ccc(OCC(=O)Nc2c3c(nn2-c2ccc(OC)cc2)CS(=O)(=O)C3)cc1 | n | n | n | n | n | n
CCOC(=O)c1cnc(SCC(=O)Nc2sc(C)c(C)c2C#N)nc1N | n | n | n | n | n | 92
COc1cccc(C(=O)Nc2ccccc2)c1 | n | n | n | n | n | n
COc1ccc(N(C)S(=O)(=O)c2cccc(C(=O)Nc3nnc(C4CC4)s3)c2)cc1 | n | n | n | n | n | n
COc1cccc(CNc2ccc3c(c2)nc(C)n3C)c1OC | n | n | 99.2 | n | n | n
O=C(Nc1nc(-c2ccccn2)cs1)c1ccc([N+](=O)[O-])o1 | n | n | n | n | u | 93
COc1ccc(C2CC(c3cccs3)=NN2C(=O)CCl)cc1OC (stereo not drawn) | n | u | n | n | n | n
CC1C(=O)OC(c2ccc(Br)cc2)C(C)(C)C1=O (stereo not drawn) | n | n | n | n | n | n
CCOC(=O)c1ccc(COc2ccc(C(C)C)cc2)o1 | n | 54 | n | n | n | n
Cn1cccc1/C=N/n1c(-c2ccc(Cl)cc2)n[nH]c1=S | n | n | n | n | n | 66
COC(=O)CCS(=O)(=O)c1cc(Cl)ccc1Cl | n | n | 95 | n | n | n
